In ChEMBL document CHEMBL1140332, “Design, synthesis, and enzymatic evaluation of N1-acyloxyalkyl- and N1-oxazolidin-2,4-dion-5-yl-substituted beta-lactams as novel inhibitors of human leukocyte elastase” (J Med Chem, 2005):
Calls of active or inactive are those of the source. No cut-off for these calls is given here.

Legend:
[1] = molecular target: T1, Neutrophil elastase (Homo sapiens) (UniProt P08246); assay: Second order rate constant for inhibition of Human leukocyte elastase (major diastereomeric pair of enantiomer)
T1 sequence (whole entry): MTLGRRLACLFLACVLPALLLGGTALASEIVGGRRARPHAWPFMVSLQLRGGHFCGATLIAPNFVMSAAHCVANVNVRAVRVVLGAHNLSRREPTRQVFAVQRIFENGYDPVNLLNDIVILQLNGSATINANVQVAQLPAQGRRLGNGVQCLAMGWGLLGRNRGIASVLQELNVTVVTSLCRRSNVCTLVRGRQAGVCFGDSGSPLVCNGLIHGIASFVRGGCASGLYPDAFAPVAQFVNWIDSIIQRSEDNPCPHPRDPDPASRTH
Summary of the method: (§1)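 Human leukocyte elastase (20 μM stock in pH 5.0 acetate buffer) incubated with inhibitor added from DMSO stock in 0.1 M HEPES pH 7.2, 25 °C. Aliquots withdrawn at intervals are diluted into HEPES containing MeO-Suc-Ala-Ala-Pro-Val-p-NA, and initial rates are followed at 410 nm over 60 s against control incubations. k_obs comes from plots of v/v0 versus time (Kitz–Wilson incubation method).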

[2] = molecular target: T1, Neutrophil elastase (Homo sapiens); assay: Second order rate constant for inhibition of Human leukocyte elastase (major diastereomeric 2 pairs of enantiomer); summary of the method: as §1
[3] = molecular target: T1, Neutrophil elastase (Homo sapiens); assay: Second order rate constant for inhibition of Human leukocyte elastase (minor diastereomeric pair of enantiomer); summary of the method: as §1
[4] = molecular target: T1, Neutrophil elastase (Homo sapiens); assay: Second order rate constant for inhibition of Human leukocyte elastase (minor diastereomeric pair of enantiomer); NI=no inhibition; summary of the method: as §1

Row | k obs / 1 [1] | SMILES | other results
1 | 38.2 1/M 1/s | CCOC(=O)C(OC(=O)NCc1ccccc1)N1C(=O)C(CC)(CC)C1Oc1ccccc1 (stereo unspecified) | –
2 | 68.5 1/M 1/s | CCC1(CC)C(=O)N(C2OC(=O)N(Cc3ccccc3)C2=O)C1S(=O)(=O)c1ccccc1 (stereo unspecified) | k obs / 1 [3]: 51 1/M 1/s
3 | 115 1/M 1/s | CCC1(CC)C(=O)N(C2OC(=O)N(Cc3ccccc3)C2=O)C1Oc1ccccc1 (stereo unspecified) | k obs / 1 [3]: 144 1/M 1/s
4 | 10.7 1/M 1/s | CCOC(=O)C(OC(=O)c1ccc(OC)cc1)N1CC(CC)(CC)C1=O (stereo unspecified) | –
5 | 43.2 1/M 1/s | CCC1(CC)C(=O)N(C2OC(=O)N(C(=O)[n+]3ccc(OC)cc3)C2=O)C1S(=O)(=O)c1ccccc1 (stereo unspecified) | k obs / 1 [3]: 49.7 1/M 1/s
6 | 23.9 1/M 1/s | CCC1(CC)CN(C2OC(=O)N(Cc3ccccc3)C2=O)C1=O (stereo unspecified) | –

Further lines, the compound ahead of its results:

Row | SMILES | k obs / 1 [1] | other results
7 | CCC1(CC)C(=O)N(C2OC(=O)N(c3ccc(C)cc3)C2=O)C1Sc1nc2ccccc2o1 (stereo unspecified) | – | k obs / 1 [2]: 80 1/M 1/s
8 | CCOC(=O)C(OC(=O)c1ccc(OC)cc1)N1C(=O)C(CC)(CC)C1Sc1nc2ccccc2o1 (stereo unspecified) | 12.9 1/M 1/s | –
9 | CCC1(CC)C(=O)N(C(=O)NCc2ccccc2)C1Oc1ccc(C(=O)O)cc1 (stereo unspecified) | 1500 1/M 1/s | –
10 | CCOC(=O)C(OC(=O)c1ccc(OC)cc1)N1C(=O)C(CC)(CC)C1S(=O)(=O)c1ccccc1 (stereo unspecified) | – | k obs / 1 [2]: 24.4 1/M 1/s
11 | CCC1(CC)C(=O)N(COC(=O)Nc2ccc(OC)cc2)C1S(=O)(=O)c1ccccc1 (stereo unspecified) | 100 1/M 1/s | –
12 | CCOC(=O)C(OC(=O)NC(=O)[n+]1ccccc1C(=O)OC)N1C(=O)C(CC)(CC)C1S(=O)(=O)c1ccccc1 (stereo unspecified) | 26.6 1/M 1/s | k obs / 1 [4]: inactive
